The species named for assay [1] is Rattus norvegicus. Description: (§1) Compound was evaluated for its glycogenolytic activity in normal male rats and the plasma glucose level was determined at 1 ug/100 g of body weight. It counts as functional, organism-based. The method in brief: (§2)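 Groups of five, anesthetized with sodium pentobarbital (6–7 mg/100 g), given peptide in saline s.c. (0.5 mL) 30 min later. Jugular blood was drawn at 15 min into EDTA, and plasma glucose was measured by glucose oxidase. Mean ± SD, n = 5.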

The species named for assay [2] is Rattus norvegicus. In words: Compound was evaluated for its glycogenolytic activity in normal male rats and the plasma glucose level was determined at 2 ug/100 g of body weight. It counts as functional, organism-based. The method, boiled down: as §2
The species entered for assay [3] is Rattus norvegicus. Description: Potency of glycogenolytic activity was reported by four point assay. It counts as functional.
Assay [4] is filed under the species Rattus norvegicus. In words: Compound was evaluated for its glycogenolytic activity in normal male rats and the plasma glucose level was determined at 4 ug/100 g of body weight. The class given is functional, organism-based. The method in brief: (§3)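 Male Charles River CD rats (175–350 g), fed and kept at 24 ± 2 °C under a 0500–1900 h light cycle for at least 1 week. Groups of five, anesthetized with sodium pentobarbital (6–7 mg/100 g), given peptide in saline s.c. (0.5 mL) 30 min later. Jugular blood was drawn at 15 min into EDTA, and plasma glucose was measured by glucose oxidase. Mean ± SD, n = 5.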

The species entered for assay [5] is Rattus norvegicus. Description: Compound was evaluated for its glycogenolytic activity in normal male rats and the plasma glucose level was determined at 6 ug/100 g of body weight. It counts as functional, organism-based. The method in brief:
as §3

Assay [6] is filed under the species Rattus norvegicus. In words: Compound was evaluated for its glycogenolytic activity in normal male rats and the plasma glucose level was determined at 12 ug/100 g of body weight. It counts as functional, organism-based. The method in brief:
as §3

The species entered for assay [7] is Rattus norvegicus. The description is as §1. It counts as functional, organism-based. The method in brief:
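Male Charles River CD rats (175–350 g), fed, anesthetized with sodium pentobarbital (6–7 mg/100 g), dosed subcutaneously 30 min later with peptide in saline (0.5 mL, gelatin-coated syringes), groups of five. Jugular blood drawn exactly 15 min post-injection into EDTA, and plasma glucose measured by glucose oxidase. Values are mean ± SD, n = 5.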
The source holds these as a separate data set.

The species named for assay [8] is Rattus norvegicus. Description: Compound was evaluated for its glycogenolytic activity in normal male rats and the plasma glucose level was determined at 0.5 ug/100 g of body weight. It counts as functional, organism-based.
Assay [9] is filed under the species Rattus norvegicus. Description: potency of glycogenolytic activity was reported by four point assay. The class given is functional, organism-based.

Peptide text beside a SMILES is read from it.

Drawing on ChEMBL document CHEMBL1122584 (1984), this text covers Plasma glucose and Potency for five compounds.

As for `CSCC[C@H](NC(=O)[C@H](CC(C)C)NC(=O)[C@H](Cc1c[nH]c2ccccc12)NC(=O)[C@H](CCC(N)=O)NC(=O)[C@@H](NC(=O)[C@H](Cc1ccccc1)NC(=O)[C@H](CC(=O)O)NC(=O)[C@H](CCC(N)=O)NC(=O)[C@H](C)NC(=O)[C@H](CCCN=C(N)N)NC(=O)[C@H](CCCN=C(N)N)NC(=O)[C@H](CO)NC(=O)[C@H](CC(=O)O)NC(=O)[C@H](CC(C)C)NC(=O)[C@H](Cc1ccc(O)cc1)NC(=O)[C@H](CCCN=C(N)N)NC(=O)[C@H](CO)NC(=O)[C@H](Cc1ccc(O)cc1)NC(=O)[C@H](CC(=O)O)NC(=O)[C@H](CO)NC(=O)[C@@H](NC(=O)[C@H](Cc1ccccc1)NC(=O)[C@@H](NC(=O)[C@@H](C)NC(=O)[C@H](CCC(N)=O)NC(=O)[C@H](CO)NC(=O)[C@@H](N)Cc1c[nH]cn1)[C@@H](C)O)[C@@H](C)O)C(C)C)C(=O)N[C@@H](CC(N)=O)C(=O)N[C@H](C(=O)O)[C@@H](C)O`, the Plasma glucose in [1] stood at 174 mg 100ml-1; in assay [2], 198 mg 100ml-1. Moreover, the Potency in assay [3] came to 44%.

Take `CSCC[C@H](NC(=O)[C@H](CC(C)C)NC(=O)[C@H](Cc1c[nH]c2ccccc12)NC(=O)[C@H](CCC(N)=O)NC(=O)[C@@H](NC(=O)[C@H](Cc1ccccc1)NC(=O)[C@H](CC(=O)O)NC(=O)[C@H](CCC(N)=O)NC(=O)[C@H](C)NC(=O)[C@H](CCCN=C(N)N)NC(=O)[C@H](CCCN=C(N)N)NC(=O)[C@H](CO)NC(=O)[C@H](CC(=O)O)NC(=O)[C@H](CC(C)C)NC(=O)[C@H](Cc1ccc(O)cc1)NC(=O)[C@H](CCCN=C(N)N)NC(=O)[C@H](CO)NC(=O)[C@H](Cc1ccc(O)cc1)NC(=O)[C@H](CC(=O)O)NC(=O)[C@H](CO)NC(=O)[C@@H](NC(=O)[C@H](Cc1ccccc1)NC(=O)[C@@H](NC(=O)[C@@H](C)NC(=O)[C@H](CCC(N)=O)NC(=O)[C@H](CO)NC(=O)[C@H](N)Cc1ccc(Cl)cc1)[C@@H](C)O)[C@@H](C)O)C(C)C)C(=O)N[C@@H](CC(N)=O)C(=O)N[C@H](C(=O)O)[C@@H](C)O`: the Plasma glucose in [2] was 158 mg 100ml-1; in assay [4], 176 mg 100ml-1. The compound also registered a Potency in [3] of 9%.

In the case of `CSCC[C@H](NC(=O)[C@H](CC(C)C)NC(=O)[C@H](Cc1c[nH]c2ccccc12)NC(=O)[C@H](CCC(N)=O)NC(=O)[C@@H](NC(=O)[C@H](Cc1ccccc1)NC(=O)[C@H](CC(=O)O)NC(=O)[C@H](CCC(N)=O)NC(=O)[C@H](C)NC(=O)[C@H](CCCN=C(N)N)NC(=O)[C@H](CCCN=C(N)N)NC(=O)[C@H](CO)NC(=O)[C@H](CC(=O)O)NC(=O)[C@H](CC(C)C)NC(=O)[C@H](Cc1ccc(O)cc1)NC(=O)[C@H](CCCN=C(N)N)NC(=O)[C@H](CO)NC(=O)[C@H](Cc1ccc(O)cc1)NC(=O)[C@H](CC(=O)O)NC(=O)[C@H](CO)NC(=O)[C@@H](NC(=O)[C@H](Cc1ccccc1)NC(=O)[C@@H](NC(=O)CNC(=O)[C@H](CCC(N)=O)NC(=O)[C@H](CO)NC(=O)[C@@H](N)Cc1ccccc1)[C@@H](C)O)[C@@H](C)O)C(C)C)C(=O)N[C@@H](CC(N)=O)C(=O)N[C@H](C(=O)O)[C@@H](C)O` (H-FSQGTFTSDYSRYLDSRRAQDFVQWLMNT-OH), the Plasma glucose in [1] was 161 mg 100ml-1; in [2] it was 183 mg 100ml-1. In assay [3], this compound showed a Potency of 31%.

With `CSCC[C@H](NC(=O)[C@H](CC(C)C)NC(=O)[C@H](Cc1c[nH]c2ccccc12)NC(=O)[C@H](CCC(N)=O)NC(=O)[C@@H](NC(=O)[C@H](Cc1ccccc1)NC(=O)[C@H](CC(=O)O)NC(=O)[C@H](CCC(N)=O)NC(=O)[C@H](C)NC(=O)[C@H](CCCN=C(N)N)NC(=O)[C@H](CCCN=C(N)N)NC(=O)[C@H](CO)NC(=O)[C@H](CC(=O)O)NC(=O)[C@H](CC(C)C)NC(=O)[C@H](Cc1ccc(O)cc1)NC(=O)[C@H](CCCN=C(N)N)NC(=O)[C@H](CO)NC(=O)[C@H](Cc1ccc(O)cc1)NC(=O)[C@H](CC(=O)O)NC(=O)[C@H](CO)NC(=O)[C@@H](NC(=O)[C@H](Cc1ccccc1)NC(=O)[C@@H](NC(=O)CNC(=O)[C@H](CCC(N)=O)NC(=O)[C@@H](N)CO)[C@@H](C)O)[C@@H](C)O)C(C)C)C(=O)N[C@@H](CC(N)=O)C(=O)N[C@H](C(=O)O)[C@@H](C)O` (H-SQGTFTSDYSRYLDSRRAQDFVQWLMNT-OH), the Plasma glucose in [5] was found to be 165 mg 100ml-1; in [6], 186 mg 100ml-1. The compound further gave a Potency in assay [3] of 4%.

With GLUCAGON, the Plasma glucose in assay [7] is 213 mg 100ml-1 [middle of 5 runs]; in assay [8] it was 186 mg 100ml-1 [middle of 4 runs]. Besides, the Potency in assay [3] and in assay [9] was 100% throughout.
